Compounds with a hit are over-represented: about 4.3% of the library has one in this group of screens.
Rtt109 Vps75 – blocks Candida albicans Rtt109/Vps75 acetyltransferase activity; inhibition, % at 34.9 µM; Q5AAJ8; hit rate 0.16% among 330,000; AID 540336; purified Rtt109/Vps75, ThioGlo CoA-SH fluorescence, 4 h;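 active = inhibition of at least 50% in every replicate; inconclusive = best replicate reaches 50% inhibition but some replicates fall short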
Target sequence (Q5AAJ8 whole entry, looked up): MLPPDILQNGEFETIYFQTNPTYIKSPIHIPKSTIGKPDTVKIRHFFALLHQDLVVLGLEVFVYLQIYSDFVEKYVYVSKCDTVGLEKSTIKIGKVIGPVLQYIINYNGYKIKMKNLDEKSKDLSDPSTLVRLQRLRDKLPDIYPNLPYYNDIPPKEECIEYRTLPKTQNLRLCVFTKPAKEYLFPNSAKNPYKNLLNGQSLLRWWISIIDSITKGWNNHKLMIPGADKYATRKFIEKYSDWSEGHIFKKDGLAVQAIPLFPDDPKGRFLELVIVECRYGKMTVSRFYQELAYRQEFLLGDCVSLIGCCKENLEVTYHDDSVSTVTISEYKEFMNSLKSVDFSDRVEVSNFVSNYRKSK
CAL PDZ FP-1 – blocks peptide binding to human CAL PDZ domain; Q9HD26; purified CAL PDZ, TMR-peptide fluorescence polarization, 1 h; inhibition, % at 20 µM; hit rate 0.02% among 330,000;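 active = highest replicate inhibition of at least 40%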;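 also: plate controls were DMSO neutral control wells for no effect and unlabeled competitor peptide control wells for full effect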
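Control set: unlabelled peptide and DMSO controls / Material: purified CerCALP PDZ construct / Timing: 1 h incubation at room temperature before polarization reading / Doses: 20 µM, one dose / Detection: fluorescence polarization (mP)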
DYRK1A inh – Dyrk1A (rat) kinase inhibition | ADP-Glo luminescence, NFATc1 peptide | inhibition, % at 12.5 µM | hit rate 0.43% among 310,000 | AID 504441; in the data active = inhibition above about 50%;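 also: plate controls were vehicle with enzyme for no effect and no enzyme for full effect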
ALR H2O2 inh – blocks human ALR sulfhydryl oxidase activity. P55789. purified ALR, DTT oxidation, H2O2 HRP-luminol luminescence. inhibition, % (test concentration not listed). hit rate 3.8% among 290,000. AID 485317;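 active = mean replicate inhibition above about 79%, with every replicate also reaching it, limit read from the data; inconclusive = only one of the two criteria met; inactive = mean below limit and not every replicate reaching it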
Target sequence (P55789 whole entry, looked up): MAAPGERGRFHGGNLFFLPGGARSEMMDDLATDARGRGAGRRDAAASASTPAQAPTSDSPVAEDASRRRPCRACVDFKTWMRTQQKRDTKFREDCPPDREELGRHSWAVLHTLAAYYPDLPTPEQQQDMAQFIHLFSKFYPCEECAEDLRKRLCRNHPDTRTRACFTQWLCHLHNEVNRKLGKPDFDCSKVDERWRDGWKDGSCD
CAL PDZ FP-2 – blocks peptide binding to the human CAL PDZ domain | inhibition, % at 24.9 µM | hit rate 0.92% among 300,000 | Q9HD26 | purified CAL PDZ, TMR-peptide fluorescence polarization, 1 h;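 active = mean inhibition of at least 30% with at least half of replicates also reaching 30%; inconclusive = no clear call, values can overlap the other calls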;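 also: 0% = DMSO neutral control and 100% = excess unlabeled competitor peptide PRC23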
Active calls of the source: *; i = inactive; ? = inconclusive; . = no result given.

SMILES	Rtt109 Vps75	CAL PDZ FP-1	DYRK1A inh	ALR H2O2 inh	CAL PDZ FP-2
Cc1nc(C(=O)NNC(=O)c2ccc(C(F)(F)F)cc2)cs1	.	.	.	-6	.
O=C(O)Cn1cc(/C=C2/NC(=O)N(c3ccc(Cl)cc3)C2=O)c2ccccc21	-2	1	-3	92*	1
Cc1ccc(S(=O)(=O)Nc2cc(=O)[nH]c(SCC(=O)Nc3cccc(C(F)(F)F)c3)n2)cc1	46	-3	0	.	-4
CN(C)C(=O)c1ccc(NC(=O)c2ccc(-c3ccc(Cl)cc3)o2)cc1	0	-3	.	-4	62*
CCN(CC)C(=O)c1ccc(-c2nnc(Nc3ccc(O)cc3)c3ccccc23)cc1	-1	0	5	5	-3
CCOC(=O)c1cc(NC(=O)CSCCO)ccc1Cl	-1	-1	6	99*	-1
Cc1ccccc1C(=O)NC1CCN(C(=O)N(c2ccccc2)c2ccccc2)CC1	-8	0	4	86*	-2
O=C(CCC1N=C2c3ccccc3N=C(SCc3ccc(Cl)cc3)N2C1=O)NCc1ccco1 (centres undefined)	18	-3	0	98*	-3
Cc1cc(=O)oc2c3c4c(cc12)OCCN4CCC3	i	0	1	97*	-3
CCOC(=O)c1cc(NC(=O)COC)ccc1O	.	.	.	0	.
COc1cccc(N2CCN(c3ccc4nnc(CCC(=O)Nc5cccc(C(C)=O)c5)n4n3)CC2)c1	-5	-2	-3	-1	-4
COc1ccc(NC(=O)CSC2=NCCN2)cc1	2	-1	.	.	5
COc1cccc(C(C(=O)NC(C)(C)C)N(Cc2ccc(F)cc2)C(=O)CCC(=O)Nc2cc(C)on2)c1OC (centres undefined)	-4	-1	-4	.	-3
COc1ccc(-c2ccc(CCC(=O)O)n2NC(=O)c2ccc(O)cc2)cc1	3	-1	-2	98*	.
CC(=O)Nc1ccc(S(=O)(=O)Nc2ccc(Nc3ccccc3)cc2)cc1	.	0	-2	99*	14
COc1ccc2c(c1)c(C(=O)CNc1nc(C)cs1)c(C)n2C	16	1	2	98*	-2
COc1ccc(C(=O)CSc2nnc(CNC(=O)c3ccccc3)o2)cc1	1	0	-2	38	52*
Cc1ccc(NC(=O)c2ccc(S(=O)(=O)N3CCC(C)CC3)cc2)nc1	9	0	1	.	48*
Cc1ccc(C)c(S(=O)(=O)Nc2ccc(O)c(Sc3ncn[nH]3)c2)c1	2	1	4	99*	3
COc1ccc(CCNC(=O)CSc2nnc(-c3ccccc3)o2)cc1OC	3	1	-3	0	0
CN1C(=S)SC(N(O)C=C2C=CC(=O)C=C2)C1(C)C (centres undefined)	-22	.	1	.	-4
COc1ccc(C(=O)CSc2nnc(CNC(=O)c3ccc(OC)c(OC)c3)n2C)cc1	10	0	7	5	1
COc1cc2c(cc1OC)C(c1cc(C)ccc1C)CC(=O)N2 (centres undefined)	-1	-2	-2	0	-2
O=C(O)c1ccc(N=Nc2c(O)ccc3ncccc23)cc1	3	-1	1	?	2
COc1ccccc1Nc1nc(C)cs1	6	-1	-3	99*	-12
SMILES	Rtt109 Vps75	CAL PDZ FP-1	DYRK1A inh	ALR H2O2 inh	CAL PDZ FP-2
CC(=O)N1N=C(c2cccs2)CC1c1cc2cc(C)ccc2nc1Cl (centres undefined)	-9	1	-3	-1	-22
COC(=O)c1sccc1Oc1c(Cl)cccc1[N+](=O)[O-]	0	0	3	-8	4
CC(C)Cc1cc(CNC(=O)C2CCC(=O)N(CCc3cccc(F)c3)C2)on1 (centres undefined)	-2	-2	.	3	-2
O=c1ccc2ccccc2n1Cc1cccc(F)c1	.	-2	4	3	-2
O=C(CSc1nc(=O)n(CCCN2CCOCC2)c2c1CCCC2)Nc1cccc(F)c1	1	-3	-2	?	.
Nc1nc(CSc2nc3ccccc3s2)nc(N2CCOCC2)n1	-6	-2	-5	99*	3
COc1ccc(C(=O)NC2CCSc3ccccc32)cc1S(=O)(=O)N1CCOCC1 (centres undefined)	7	0	-1	0	.
CC(=O)Nc1ccc(NCc2cccs2)cc1	20	-1	1	95*	-1
CS(=O)(=O)C1=NSC2=NC(=O)/C(=C\c3ccc(-c4ccccc4)o3)C(=N)N21	.	.	.	97*	.
COc1ccccc1NC(=S)NNC(=O)c1c(Cl)c(C)nn1C	-15	.	20	86*	-2
CCC(/C=C1\Oc2ccc(OC)cc2N1C)=C\c1sc2ccccc2[n+]1CCCS(=O)(=O)[O-]	7	-12	2	.	-8
Cc1cc(C(=O)Nc2ccc(Cl)cc2)c(C)n1-c1ccccc1	.	.	.	-5	.
Cc1c(NC(=O)C(C)Sc2nc(N)cc(=O)[nH]2)c(=O)n(-c2ccccc2)n1C (centres undefined)	7	1	5	.	-2
COc1ccc(NC2=NCCCCC2)cc1	-9	-2	12	-4	2
COc1ccc2[nH]cc(CCNS(=O)(=O)Cc3ccccc3)c2c1	-1	-1	0	7	-3
COC(=O)CC1SC(=O)NC1=Nc1ccc(OC)cc1 (centres undefined)	-5	1	-6	-7	.
COc1cc(C(C)=O)ccc1Oc1ncnc2c1cnn2-c1ccc(C)c(C)c1	-4	0	-8	.	-2
Cc1ccc(NCc2ccc([N+](=O)[O-])s2)cc1	-2	1	0	98*	-1
CCOc1ccc2nc(NC(=O)CSC3=NCCS3)sc2c1	9	.	13	99*	-2
Cc1ccccc1C(=O)NC(=S)N(C)C1CCCCC1	-32	-2	-3	8	0
Cc1[nH]c2ccccc2c(=O)c1SC(F)(F)C(F)C(F)(F)F (centres undefined)	-5	-2	-5	-19	-3
CN1CCN(CCNC(=O)Nc2ccc(Cl)cc2)CC1	-11	0	4	15	1
Cc1ccc(/C=C2/Sc3ccccc3N(CC(=O)NCC3CCCO3)C2=O)cc1 (centres undefined)	6	-1	4	-5	184*
COc1ccc(N2CCN(C(=O)CCCCn3c(=O)[nH]c4ccsc4c3=O)CC2)cc1	0	-2	-9	83*	-2
O=C(O)CSCC(=O)Nc1ccc(C2CCCCC2)cc1	1	-2	-1	98*	.
SMILES	Rtt109 Vps75	CAL PDZ FP-1	DYRK1A inh	ALR H2O2 inh	CAL PDZ FP-2
CCCN1CCN(C(=O)CCc2nnc3ccc(N4CCN(c5cccc(OC)c5)CC4)nn23)CC1	-2	-1	-1	99*	0
Oc1ccc(-c2csc(Nc3ccccn3)n2)cc1O	-4	-1	24	98*	-2
COC(=O)C(C(=O)OC)C(C(C)C)C(C(=O)OC)C(=O)OC	-4	0	3	-8	-8
Cn1[nH]c(CSc2ccc(Cl)cc2)cc1=O	-1	-2	-6	52	-7
COc1cc(SC)ccc1C(=O)NC1CCCCC1	-7	-1	5	.	47*
COC(=O)/C(=C/Nc1ccc(O)cc1)[N+](=O)[O-]	9	0	10	.	66*
CCCCOc1ccc(CN2CCCCC2)cc1	.	-3	-4	0	2
